In ChEMBL document CHEMBL1275555, “Genetic heterogeneity in pbp genes among clinically isolated group B Streptococci with reduced penicillin susceptibility” (2008):
Converted amounts (≈) assume the structure as drawn.

Experiments:
[1] = system: Streptococcus sp. 'group B'; assay: Antimicrobial activity against Group B Streptococcus serotype III NEM 316 by broth microdilution method; type: functional
How it was run: (§1)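 Broth microdilution MICs read on a commercial dried panel system (type 3J), following CLSI guidelines. Isolates were grown in Todd-Hewitt broth at 37°C. Each strain was tested five times for reproducibility, with S. pneumoniae ATCC 49619 as the quality-control strain. β-lactamase activity was checked by the acidimetric method.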

[2] = system: Streptococcus sp. 'group B'; assay: Antimicrobial activity against Group B streptococcus serotype VI R1 harboring F395L, V405A, R433H, H438Y, and G648A mutations in PBP 2X and T567I mutation in PBP 2B by broth microdilution method; type: functional
How it was run: (§2)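 Broth microdilution MICs following CLSI guidelines, using a commercial panel system; GBS clinical isolates and reference strains grown in Todd-Hewitt broth at 37°C. Each strain tested five times to confirm reproducibility, with S. pneumoniae ATCC 49619 as quality-control strain. No β-lactamase activity by acidimetric method in any strain.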

[3] = system: Streptococcus sp. 'group B'; assay: Antimicrobial activity against Group B streptococcus serotype VI R5 harboring F395L, V405A, R433H, H438Y, and G648A mutations in PBP 2X and T567I mutation in PBP 2B by broth microdilution method; type: functional; how it was run: as §2
[4] = system: Streptococcus sp. 'group B'; assay: Antimicrobial activity against Group B streptococcus serotype Ib N2 harboring E63K mutation in PBP 2A and L41S mutation in PBP 1B by broth microdilution method; type: functional; how it was run: as §2
[5] = system: Streptococcus sp. 'group B'; assay: Antimicrobial activity against Group B streptococcus serotype VI R4 harboring Q557E mutation in PBP 2X and T567I, Y262N mutations in PBP 2B by broth microdilution method; type: functional; how it was run: as §2
[6] = system: Streptococcus sp. 'group B'; assay: Antimicrobial activity against Group B streptococcus R8 harboring T77I, S353F and A514V in PBP 2X; V80A and G613R in PBP 2B; and L45P, N163K, N723S and G527V in PBP 1A by broth microdilution method; type: functional; how it was run: as §2
[7] = system: Streptococcus sp. 'group B'; assay: Antimicrobial activity against Group B streptococcus serotype VI N4 harboring E63K mutation in PBP 2A and L41S mutation in PBP 1B by broth microdilution method; type: functional; how it was run: as §2
[8] = system: Streptococcus sp. 'group B'; assay: Antimicrobial activity against Group B streptococcus serotype Ib C2 harboring E63K mutation in PBP 2A and L41S mutation in PBP 1B by broth microdilution method; type: functional; how it was run: as §2
[9] = system: Streptococcus sp. 'group B'; assay: Antimicrobial activity against Group B streptococcus serotype V C1 harboring E63K mutation in PBP 2A and L41S mutation in PBP 1B by broth microdilution method; type: functional; how it was run: as §2
[10] = system: Streptococcus sp. 'group B'; assay: Antimicrobial activity against Group B Streptococcus serotype V harboring E63K mutation in PBP 2A and L41S mutation in PBP 1B by broth microdilution method
[11] = system: Streptococcus sp. 'group B'; assay: Antimicrobial activity against Group B streptococcus serotype VI R2 harboring F395L, V405A, R433H, H438Y, and G648A mutations in PBP 2X and T567I mutation in PBP 2B by broth microdilution method; type: functional; how it was run: as §2
[12] = system: Streptococcus sp. 'group B'; assay: Antimicrobial activity against Group B streptococcus serotype III N3 by broth microdilution method; type: functional; how it was run: as §1
[13] = system: Streptococcus sp. 'group B'; assay: Antimicrobial activity against Group B streptococcus serotype Ib R3 harboring Q557E, A400V mutations in PBP 2X and T567I, G539E mutations in PBP 2B by broth microdilution method; type: functional; how it was run: as §2
[14] = system: Streptococcus sp. 'group B'; assay: Antimicrobial activity against Group B streptococcus serotype Ia R7 harboring T77I, F395V and S353F in PBP 2X; V80A and G613R in PBP 2B; and L45P, N163K, N723S and Y470F in PBP 1A by broth microdilution method; type: functional; how it was run: as §2
[15] = system: Streptococcus sp. 'group B'; assay: Antimicrobial activity against Group B Streptococcus serotype Ia N1 harboring E63K mutation in PBP 2A and L41S mutation in PBP 1B by broth microdilution method; type: functional; how it was run: as §2
[16] = system: Streptococcus sp. 'group B'; assay: Antimicrobial activity against Group B streptococcus serotype VI R6 harboring F395L, V405A, R433H, H438Y, A374V and G648A mutations in PBP 2X and T567I mutation in PBP 2B by broth microdilution method; type: functional; how it was run: as §2

| SMILES | MIC [1] [µg/mL] | MIC [2] [µg/mL] | MIC [3] [µg/mL] | MIC [4] [µg/mL] | MIC [5] [µg/mL] | MIC [6] [µg/mL] | MIC [7] [µg/mL] | MIC [8] [µg/mL] | MIC [9] [µg/mL] | MIC [10] [µg/mL] | MIC [11] [µg/mL] | MIC [12] [µg/mL] | MIC [13] [µg/mL] | MIC [14] [µg/mL] | MIC [15] [µg/mL] | MIC [16] [µg/mL] |
| --- | --- | --- | --- | --- | --- | --- | --- | --- | --- | --- | --- | --- | --- | --- | --- | --- |
| C[C@H]1COc2c(N3CCN(C)CC3)c(F)cc3c(=O)c(C(=O)O)cn1c23.C[C@H]1COc2c(N3CCN(C)CC3)c(F)cc3c(=O)c(C(=O)O)cn1c23.O [LEVOFLOXACIN] | 0.5 | 8 | 4 | 0.5 | 2 | > 8 | 0.5 | > 8 | 0.5 | 0.5 | 8 | 0.5 | > 8 | > 8 | 1 | 4 |
| CN(C)CCn1nnnc1SCC1=C(C(=O)O)N2C(=O)[C@@H](NC(=O)Cc3csc(N)n3)[C@H]2SC1 [CEFOTIAM] | ≤ 0.5 | 4 (≈ 7.61 µM) | 2 (≈ 3.8 µM) | ≤ 0.5 | 4 (≈ 7.61 µM) | > 4 | ≤ 0.5 | ≤ 0.5 | ≤ 0.5 | ≤ 0.5 | 4 (≈ 7.61 µM) | ≤ 0.5 | 4 (≈ 7.61 µM) | > 4 | ≤ 0.5 | 4 (≈ 7.61 µM) |
| CO/N=C(\C(=O)N[C@@H]1C(=O)N2C(C(=O)O)=C(COC(C)=O)CS[C@H]12)c1csc(N)n1 [CEFOTAXIME] | ≤ 0.06 | 0.5 (≈ 1.1 µM) | 0.5 (≈ 1.1 µM) | 0.12 (≈ 0.263 µM) | 0.5 (≈ 1.1 µM) | 1 (≈ 2.2 µM) | ≤ 0.06 | 0.12 (≈ 0.263 µM) | ≤ 0.06 | ≤ 0.06 | 0.5 (≈ 1.1 µM) | 0.12 (≈ 0.263 µM) | 0.5 (≈ 1.1 µM) | 1 (≈ 2.2 µM) | 0.12 (≈ 0.263 µM) | 0.5 (≈ 1.1 µM) |
| CN(C)[C@@H]1C(O)=C(C(N)=O)C(=O)[C@@]2(O)C(O)=C3C(=O)c4c(O)cccc4[C@@](C)(O)[C@H]3C[C@@H]12 [TETRACYCLINE] | ≤ 0.5 | > 4 | > 4 | ≤ 0.5 | > 4 | > 4 | > 4 | ≤ 0.5 | > 4 | > 4 | > 4 | > 4 | ≤ 0.5 | > 4 | > 4 | > 4 |
| CC1(C)S[C@@H]2[C@H](NC(=O)Cc3ccccc3)C(=O)N2[C@H]1C(=O)O [PENICILLIN G] | 0.06 (≈ 0.179 µM) | 0.5 (≈ 1.5 µM) | 0.25 (≈ 0.748 µM) | 0.06 (≈ 0.179 µM) | 0.5 (≈ 1.5 µM) | 1 (≈ 2.99 µM) | 0.06 (≈ 0.179 µM) | 0.06 (≈ 0.179 µM) | 0.06 (≈ 0.179 µM) | 0.06 (≈ 0.179 µM) | 0.5 (≈ 1.5 µM) | 0.06 (≈ 0.179 µM) | 0.5 (≈ 1.5 µM) | 1 (≈ 2.99 µM) | 0.06 (≈ 0.179 µM) | 0.5 (≈ 1.5 µM) |
| CO/N=C(\C(=O)N[C@@H]1C(=O)N2C(C(=O)[O-])=C(C[n+]3ccn4ncccc43)CS[C@H]12)c1nsc(N)n1 [CEFOZOPRAN] | 0.12 (≈ 0.233 µM) | 0.5 (≈ 0.97 µM) | 0.5 (≈ 0.97 µM) | 0.12 (≈ 0.233 µM) | 0.5 (≈ 0.97 µM) | 1 (≈ 1.94 µM) | 0.12 (≈ 0.233 µM) | 0.12 (≈ 0.233 µM) | 0.12 (≈ 0.233 µM) | 0.12 (≈ 0.233 µM) | 1 (≈ 1.94 µM) | 0.12 (≈ 0.233 µM) | 1 (≈ 1.94 µM) | 2 (≈ 3.88 µM) | 0.12 (≈ 0.233 µM) | 0.5 (≈ 0.97 µM) |
| CC1(C)S[C@@H]2[C@H](NC(=O)[C@H](N)c3ccccc3)C(=O)N2[C@H]1C(=O)O [AMPICILLIN] | 0.12 (≈ 0.343 µM) | 0.5 (≈ 1.43 µM) | 0.5 (≈ 1.43 µM) | 0.25 (≈ 0.715 µM) | 0.25 (≈ 0.715 µM) | 0.5 (≈ 1.43 µM) | 0.12 (≈ 0.343 µM) | 0.25 (≈ 0.715 µM) | 0.12 (≈ 0.343 µM) | 0.12 (≈ 0.343 µM) | 0.5 (≈ 1.43 µM) | 0.12 (≈ 0.343 µM) | 0.25 (≈ 0.715 µM) | 0.5 (≈ 1.43 µM) | 0.12 (≈ 0.343 µM) | 0.5 (≈ 1.43 µM) |
